{
  "source": "ChEMBL document CHEMBL4392876",
  "about": "“Natural-Product-Inspired Compounds as Countermeasures against the Liver Carcinogen Aflatoxin B1” (J Nat Prod, 2019)",
  "key": {"HepG2 [1]": {"system": "HepG2", "experiment": "Protection against AfB1-induced toxicity in human HepG2 cells assessed as live cell area at 50 uM measured after 48 hrs by calcein-AM/Hoechst 33342 staining based high-content imaging analysis relative to control", "type": "functional"}, "HepG2 [2]": {"system": "HepG2", "experiment": "Protection against AfB1-induced toxicity in human HepG2 cells assessed as live cell area at 0.5 uM measured after 48 hrs by calcein-AM/Hoechst 33342 staining based high-content imaging analysis relative to control", "type": "functional"}, "HepG2 [3]": {"system": "HepG2", "experiment": "Protection against AfB1-induced toxicity in human HepG2 cells assessed as increase in live cell area at >0.5 uM measured after 48 hrs by calcein-AM/Hoechst 33342 staining based high-content imaging analysis relative to control", "type": "functional"}, "HepG2 [4]": {"system": "HepG2", "experiment": "Protection against AfB1-induced toxicity in human HepG2 cells assessed as increase in live cell area measured after 48 hrs by calcein-AM/Hoechst 33342 staining based high-content imaging analysis", "type": "functional"}, "HepG2 [5]": {"system": "HepG2", "experiment": "Increase in live cell area in human HepG2 cells measured after 48 hrs by calcein-AM/Hoechst 33342 staining based high-content imaging analysis", "type": "functional"}, "HepG2 [6]": {"system": "HepG2", "experiment": "Protection against AfB1-induced toxicity in human HepG2 cells assessed as live cell area at 12.5 uM measured after 48 hrs by calcein-AM/Hoechst 33342 staining based high-content imaging analysis relative to control", "type": "functional"}, "HepG2 [7]": {"system": "HepG2", "experiment": "Protection against AfB1-induced toxicity in human HepG2 cells assessed as increase in live cell area at >12.5 uM measured after 48 hrs by calcein-AM/Hoechst 33342 staining based high-content imaging analysis relative to control", "type": "functional"}, "HepG2 [8]": {"system": "HepG2", "experiment": "Toxicity in human HepG2 cells measured after 48 hrs by calcein-AM/Hoechst 33342 staining based high-content imaging analysis", "type": "cell-based", "settings": "hepg2, 48 h"}, "HepG2 [9]": {"system": "HepG2", "experiment": "Protection against AfB1-induced toxicity in 3D-spheroids of human HepG2 cells assessed as live cell area at 10 uM measured after 3 days by calcein-AM/Hoechst 33342 staining based high-content imaging analysis relative to control", "type": "functional", "procedure,_shortened": "(§1)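 HepG2 spheroids: 1000 cells/well in ultralow-attachment plates, grown 4 days to tight spheroids, then test compounds (10 μM) plus AfB1 in complete EMEM for 3 further days. Calcein AM/Hoechst staining and high-content imaging of viability and live spheroid size. Live cell area relative to DMSO vehicle-only spheroids; n = 3.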"}, "HepG2 [10]": {"system": "HepG2", "experiment": "Protection against AfB1-induced morphological changes in 3D-spheroids of human HepG2 cells up to 10 uM measured after 3 days by calcein-AM/Hoechst 33342 staining based microscopic analysis", "type": "functional, cell-based", "procedure,_shortened": "as §1"}, "HepG2 [11]": {"system": "HepG2", "experiment": "Protection against AfB1-induced toxicity in human HepG2 cells assessed as live cell area at 5 uM measured after 48 hrs by calcein-AM/Hoechst 33342 staining based high-content imaging analysis relative to control", "type": "functional"}, "HepG2 [12]": {"system": "HepG2", "experiment": "Protection against AfB1-induced toxicity in human HepG2 cells assessed as increase in live cell area at >5 uM measured after 48 hrs by calcein-AM/Hoechst 33342 staining based high-content imaging analysis relative to control", "type": "functional"}},
  "note": "The source made the active and inactive calls. No cut-off for these calls is given here.",
  "data": [
    {"smiles": "COc1cc(C(O)c2ccccc2)ccc1O", "note": "(centres undefined)", "values": [
      {"measurement": "%max", "setting": "HepG2 [1]", "value": 41, "unit": "%"}
    ]},
    {"smiles": "COc1ccc(C(=O)NCc2cccnc2)c(O)c1", "values": [
      {"measurement": "%max", "setting": "HepG2 [2]", "value": 33.5, "unit": "%"},
      {"measurement": "Activity", "setting": "HepG2 [3]", "value": "inactive"}
    ]},
    {"smiles": "COC(=O)c1cc(O)cc(OC)c1C(=O)c1c(O)cc(C)cc1OC", "values": [
      {"measurement": "%max", "setting": "HepG2 [1]", "value": 68.3, "unit": "%"}
    ]},
    {"smiles": "CC(=O)N[C@@H](CS)C(=O)O", "values": [
      {"measurement": "Activity", "setting": "HepG2 [4]", "value": "Active"},
      {"measurement": "Activity", "setting": "HepG2 [5]", "value": "Active"}
    ]},
    {"smiles": "COc1ccc(C(=O)c2ccc(OC)cc2O)c(O)c1", "values": [
      {"measurement": "%max", "setting": "HepG2 [1]", "value": 53.9, "unit": "%"}
    ]},
    {"smiles": "COc1ccc(C(=O)c2ccccc2)c(O)c1", "note": "[OXYBENZONE]", "values": [
      {"measurement": "%max", "setting": "HepG2 [6]", "value": 61.6, "unit": "%"},
      {"measurement": "Activity", "setting": "HepG2 [7]", "value": "inactive"}
    ]},
    {"smiles": "COc1cc(OC)c2c(O)c3c(=O)cc(C)oc3cc2c1", "note": "[RUBROFUSARIN B]", "values": [
      {"measurement": "%max", "setting": "HepG2 [2]", "value": 64.9, "unit": "%"},
      {"measurement": "Activity", "setting": "HepG2 [3]", "value": "inactive"},
      {"measurement": "Activity", "setting": "HepG2 [8]", "value": "Toxic"}
    ]},
    {"smiles": "COc1cc(O)c2c(=O)oc3cc(O)cc(C)c3c2c1", "values": [
      {"measurement": "%max", "setting": "HepG2 [1]", "value": 67, "unit": "%"},
      {"measurement": "Activity", "setting": "HepG2 [8]", "value": "Non-Toxic"},
      {"measurement": "Activity", "setting": "HepG2 [9]", "value": 95, "unit": "%"},
      {"measurement": "Activity", "setting": "HepG2 [10]", "value": "Active"}
    ]},
    {"smiles": "COc1cc(O)c2c(=O)c3ccccc3oc2c1", "values": [
      {"measurement": "%max", "setting": "HepG2 [11]", "value": 63.9, "unit": "%"},
      {"measurement": "Activity", "setting": "HepG2 [12]", "value": "inactive"},
      {"measurement": "Activity", "setting": "HepG2 [8]", "value": "Toxic"},
      {"measurement": "Activity", "setting": "HepG2 [9]", "value": 72, "unit": "%"},
      {"measurement": "Activity", "setting": "HepG2 [10]", "value": "Active"}
    ]},
    {"smiles": "Cc1cc(O)cc2oc(=O)c3c(O)cc(O)cc3c12", "note": "[ALTERNARIOL]", "values": [
      {"measurement": "%max", "setting": "HepG2 [2]", "value": 15.2, "unit": "%"},
      {"measurement": "Activity", "setting": "HepG2 [3]", "value": "inactive"}
    ]},
    {"smiles": "CC(C)c1nc(CN(C)C(=O)N[C@H](C(=O)N[C@@H](Cc2ccccc2)C[C@H](O)[C@H](Cc2ccccc2)NC(=O)OCc2cncs2)C(C)C)cs1", "note": "[RITONAVIR]", "values": [
      {"measurement": "%max", "setting": "HepG2 [2]", "value": 72, "unit": "%"},
      {"measurement": "Activity", "setting": "HepG2 [3]", "value": "inactive"}
    ]},
    {"smiles": "COc1cc(C(=O)c2ccccc2)ccc1O", "values": [
      {"measurement": "%max", "setting": "HepG2 [1]", "value": 60.2, "unit": "%"}
    ]},
    {"smiles": "COC1=C(O)c2c(O)cc(C)c3c(O)cc(O)c(c23)C1=O", "values": [
      {"measurement": "%max", "setting": "HepG2 [11]", "value": 20.5, "unit": "%"},
      {"measurement": "Activity", "setting": "HepG2 [12]", "value": "inactive"}
    ]},
    {"smiles": "Cc1c(-c2cnccn2)ssc1=S", "values": [
      {"measurement": "Activity", "setting": "HepG2 [4]", "value": "Active"},
      {"measurement": "Activity", "setting": "HepG2 [5]", "value": "Active"}
    ]},
    {"smiles": "COc1cc(O)cc(OC)c1", "values": [
      {"measurement": "%max", "setting": "HepG2 [11]", "value": 37, "unit": "%"},
      {"measurement": "Activity", "setting": "HepG2 [12]", "value": "inactive"}
    ]},
    {"smiles": "COc1cc(O)c2c(=O)oc3cc(O)c(O)cc3c2c1", "values": [
      {"measurement": "%max", "setting": "HepG2 [1]", "value": 65.7, "unit": "%"},
      {"measurement": "Activity", "setting": "HepG2 [8]", "value": "Toxic"}
    ]}
  ]
}
